# Reference: ChEMBL document CHEMBL1139009, “Analogues of neurohypophyseal hormones, oxytocin and arginine vasopressin, conformationally restricted in the N-terminal part of the molecule” (J Med Chem, 2006)
# Key:
# [1] = biological target: T1, Oxytocin receptor (Rattus norvegicus, UniProt P70536); assay: (§1) Uterotonic activity against OT receptor in Wistar rat in absence of magnesium; assay type: functional
# T1 sequence (P70536 whole entry): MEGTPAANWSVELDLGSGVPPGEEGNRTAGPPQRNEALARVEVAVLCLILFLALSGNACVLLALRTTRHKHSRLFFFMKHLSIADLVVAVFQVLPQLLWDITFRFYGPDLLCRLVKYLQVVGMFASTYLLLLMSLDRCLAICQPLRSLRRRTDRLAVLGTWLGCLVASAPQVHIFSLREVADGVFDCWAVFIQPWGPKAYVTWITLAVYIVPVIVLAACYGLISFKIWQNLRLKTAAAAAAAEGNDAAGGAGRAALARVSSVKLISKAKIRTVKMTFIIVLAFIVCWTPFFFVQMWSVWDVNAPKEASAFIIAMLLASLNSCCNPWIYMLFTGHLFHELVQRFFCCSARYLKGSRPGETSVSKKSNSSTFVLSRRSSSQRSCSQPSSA
# Outline: (§2)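 Isolated uterus from female Wistar rats estrogenized 48 h beforehand, tested in vitro without magnesium ions. Synthetic oxytocin served as standard. Dose-response curves from single administrations or cumulative dosing without washing. Values are means of three to five separate experiments.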
# [2] = biological target: Vasopressin V1a receptor (Rattus norvegicus) (UniProt P30560); assay: Pressor activity against V1a receptor in Wistar rat
# Sequence of Vasopressin V1a receptor (Rattus norvegicus) (P30560 whole entry, looked up): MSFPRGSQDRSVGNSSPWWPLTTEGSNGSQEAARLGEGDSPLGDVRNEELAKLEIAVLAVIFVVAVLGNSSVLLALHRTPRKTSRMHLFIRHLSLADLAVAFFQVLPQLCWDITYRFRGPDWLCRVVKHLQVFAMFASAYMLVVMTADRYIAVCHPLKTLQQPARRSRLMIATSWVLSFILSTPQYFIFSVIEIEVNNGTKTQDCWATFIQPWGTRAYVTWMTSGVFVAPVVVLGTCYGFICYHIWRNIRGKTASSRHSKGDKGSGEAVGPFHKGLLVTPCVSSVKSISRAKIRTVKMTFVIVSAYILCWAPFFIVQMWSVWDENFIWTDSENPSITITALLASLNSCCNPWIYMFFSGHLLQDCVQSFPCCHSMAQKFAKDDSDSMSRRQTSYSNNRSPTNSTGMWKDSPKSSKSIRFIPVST
# [3] = species on record: Rattus norvegicus; assay: Antidiuretic activity against V2 receptor in Wistar rat at antidiuresis half life of 60 min; assay type: functional, Urine
# [4] = species on record: Rattus norvegicus; assay: Antidiuretic activity against V2 receptor in Wistar rat at antidiuresis half life of 200 min; assay type: functional, Urine
# [5] = biological target: T2, Oxytocin receptor (Rattus norvegicus) (UniProt P70536); assay: as §1; assay type: functional; outline: as §2
# T2 sequence (whole entry): T1 sequence (P70536 whole entry)
pressor activity [2] [IU/mg],SMILES,Activity [3] [IU/mg],other results
–,CC(C)C[C@H](NC(=O)[C@@H]1CCCN1C(=O)[C@@H]1CSSCCC(=O)N2CCN(C(=O)[C@@H]2Cc2ccccc2)[C@@H](Cc2ccccc2)C(=O)N[C@@H](CCC(N)=O)C(=O)N[C@@H](CC(N)=O)C(=O)N1)C(=O)NCC(N)=O [listing 1 of 2 here],–,pA2 [1]: 6.5
0,CC(C)C[C@H](NC(=O)[C@@H]1CCCN1C(=O)[C@H]1CSSC[C@@H](N)C(=O)N2CCN(C(=O)[C@@H]2Cc2ccccc2)[C@@H](Cc2ccccc2)C(=O)N[C@@H](CCC(N)=O)C(=O)N[C@@H](CC(N)=O)C(=O)N1)C(=O)NCC(N)=O,–,–
–,CC(C)C[C@H](NC(=O)[C@@H]1CCCN1C(=O)[C@@H]1CSSC[C@H](N)C(=O)N2CCN(C(=O)[C@@H]2Cc2ccccc2)[C@@H](Cc2ccccc2)C(=O)N[C@@H](CCC(N)=O)C(=O)N[C@@H](CC(N)=O)C(=O)N1)C(=O)NCC(N)=O [listing 1 of 2 here],<0.04,–
–,CC(C)C[C@H](NC(=O)[C@@H]1CCCN1C(=O)[C@@H]1CSSC2(CCCCC2)CC(=O)N2CCN(C(=O)[C@@H]2Cc2ccccc2)[C@@H](Cc2ccccc2)C(=O)N[C@@H](CCC(N)=O)C(=O)N[C@@H](CC(N)=O)C(=O)N1)C(=O)NCC(N)=O [listing 1 of 2 here],<0.04,–
0,CC(C)C[C@H](NC(=O)[C@@H]1CCCN1C(=O)[C@H]1CSSCCC(=O)N2CCN(C(=O)[C@@H]2Cc2ccccc2)[C@@H](Cc2ccccc2)C(=O)N[C@@H](CCC(N)=O)C(=O)N[C@@H](CC(N)=O)C(=O)N1)C(=O)NCC(N)=O,–,–
0,CC(C)[C@@H]1NC(=O)[C@H](C)N(Cc2ccccc2)C(=O)[C@H](Cc2ccc(O)cc2)NC(=O)[C@H](N)CSSC[C@H](C(=O)N2CCC[C@H]2C(=O)N[C@@H](CCCN=C(N)N)C(=O)NCC(N)=O)NC(=O)[C@H](CC(N)=O)NC1=O,–,–
0,CC(C)C[C@H](NC(=O)[C@@H]1CCCN1C(=O)[C@H]1CSSC2(CCCCC2)CC(=O)N2CCN(C(=O)[C@@H]2Cc2ccccc2)[C@@H](Cc2ccccc2)C(=O)N[C@@H](CCC(N)=O)C(=O)N[C@@H](CC(N)=O)C(=O)N1)C(=O)NCC(N)=O,–,–
–,CC(C)[C@@H]1NC(=O)[C@H](C)N(Cc2ccccc2)C(=O)[C@H](Cc2ccc(O)cc2)NC(=O)CCSSC[C@@H](C(=O)N2CCC[C@H]2C(=O)N[C@@H](CCCN=C(N)N)C(=O)NCC(N)=O)NC(=O)[C@H](CC(N)=O)NC1=O,<0.04,–
0.18,NC(=O)CC[C@@H]1NC(=O)[C@H](Cc2ccccc2)NC(=O)[C@H](Cc2ccc(O)cc2)NC(=O)[C@@](N)(CO)CSSC[C@H](C(=O)N2CCC[C@H]2C(=O)N[C@@H](CCCN=C(N)N)C(=O)NCC(N)=O)NC(=O)[C@H](CC(N)=O)NC1=O,–,–
–,CC(C)C[C@H](NC(=O)[C@@H]1CCCN1C(=O)[C@@H]1CSSCCC(=O)N2CCN(C(=O)[C@@H]2Cc2ccccc2)[C@@H](Cc2ccccc2)C(=O)N[C@@H](CCC(N)=O)C(=O)N[C@@H](CC(N)=O)C(=O)N1)C(=O)NCC(N)=O [listing 2 of 2 here],<0.04,–
–,CC(C)C[C@H](NC(=O)[C@@H]1CCCN1C(=O)[C@@H]1CSSC2(CCCCC2)CC(=O)N2CCN(C(=O)[C@@H]2Cc2ccccc2)[C@@H](Cc2ccccc2)C(=O)N[C@@H](CCC(N)=O)C(=O)N[C@@H](CC(N)=O)C(=O)N1)C(=O)NCC(N)=O [listing 2 of 2 here],–,pA2 [1]: 6.72
0,CC(C)[C@@H]1NC(=O)[C@H](C)N(Cc2ccccc2)C(=O)[C@H](Cc2ccc(O)cc2)NC(=O)CCSSC[C@H](C(=O)N2CCC[C@H]2C(=O)N[C@@H](CCCN=C(N)N)C(=O)NCC(N)=O)NC(=O)[C@H](CC(N)=O)NC1=O,–,–
–,CC(C)[C@@H]1NC(=O)[C@H](C)N(Cc2ccccc2)C(=O)[C@H](Cc2ccc(O)cc2)NC(=O)CC2(CCCCC2)SSC[C@@H](C(=O)N2CCC[C@H]2C(=O)N[C@@H](CCCN=C(N)N)C(=O)NCC(N)=O)NC(=O)[C@H](CC(N)=O)NC1=O,<0.04,–
–,CC(C)[C@@H]1NC(=O)[C@H](C)N(Cc2ccccc2)C(=O)[C@H](Cc2ccc(O)cc2)NC(=O)[C@@H](N)CSSC[C@@H](C(=O)N2CCC[C@H]2C(=O)N[C@@H](CCCN=C(N)N)C(=O)NCC(N)=O)NC(=O)[C@H](CC(N)=O)NC1=O,<0.04,–
–,NC(=O)CC[C@@H]1NC(=O)[C@H](Cc2ccccc2)NC(=O)[C@H](Cc2ccc(O)cc2)NC(=O)[C@@](N)(CO)CSSC[C@@H](C(=O)N2CCC[C@H]2C(=O)N[C@@H](CCCN=C(N)N)C(=O)NCC(N)=O)NC(=O)[C@H](CC(N)=O)NC1=O [listing 1 of 2 here],4.5,Activity [4]: 22.5 IU/mg
–,CC(C)C[C@H](NC(=O)[C@@H]1CCCN1C(=O)[C@@H]1CSSC[C@H](N)C(=O)N2CCN(C(=O)[C@@H]2Cc2ccccc2)[C@@H](Cc2ccccc2)C(=O)N[C@@H](CCC(N)=O)C(=O)N[C@@H](CC(N)=O)C(=O)N1)C(=O)NCC(N)=O [listing 2 of 2 here],–,pA2 [1]: 6.82
–,NC(=O)CC[C@@H]1NC(=O)[C@H](Cc2ccccc2)NC(=O)[C@H](Cc2ccc(O)cc2)NC(=O)[C@@](N)(CO)CSSC[C@@H](C(=O)N2CCC[C@H]2C(=O)N[C@@H](CCCN=C(N)N)C(=O)NCC(N)=O)NC(=O)[C@H](CC(N)=O)NC1=O [listing 2 of 2 here],–,pA2 [1]: 6.4
0,CC(C)[C@@H]1NC(=O)[C@H](C)N(Cc2ccccc2)C(=O)[C@H](Cc2ccc(O)cc2)NC(=O)CC2(CCCCC2)SSC[C@H](C(=O)N2CCC[C@H]2C(=O)N[C@@H](CCCN=C(N)N)C(=O)NCC(N)=O)NC(=O)[C@H](CC(N)=O)NC1=O,–,Activity [5]: 0 IU/mg
